Results from ChEMBL document CHEMBL3875165, “Novel broad-spectrum and long-acting parenteral cephalosporins having an acyl cyanamide moiety at the C-3 terminal: Synthesis and structure-activity relationships” (Eur J Med Chem, 2016).
Values after ≈ are worked out from the molar mass of the structure shown.

Legend:
[1] = AUC (0 to infinity) in monkey at 20 mg/kg, iv administered as bolus dose by HPLC method; type: ADME, organism-based, Macaca mulatta; design: dose 20 mg/kg, time infinity, route intravenous; details: rhesus monkey, in vivo
Outline: (§1)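 Three monkeys per group received a single iv bolus of 20 mg/kg (1 mL/kg). Plasma levels were measured by HPLC. AUC0-∞, CLtot and T1/2 came from a 2-compartment fit.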

[2] = Half life in monkey at 20 mg/kg, iv administered as bolus dose by HPLC method; type: ADME, organism-based, Macaca mulatta; details: rhesus monkey, in vivo; outline: as §1
[3] = Total clearance in monkey at 20 mg/kg, iv administered as bolus dose by HPLC method; type: ADME, organism-based, Macaca mulatta; details: rhesus monkey, in vivo; outline: as §1
[4] = Protein binding in ICR mouse plasma after 30 mins by ultra-filtration method; type: ADME, cell-free; details: read-out: PPB (converted)
Outline: (§2)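 Mouse or monkey plasma was adjusted to pH 7 with CO2 and spiked with compound to a final 10 µg/ml. It was incubated 30 min at 37 °C, then ultrafiltered by centrifugation at 3200 rpm for 30 min at 25 °C. Free drug in the filtrate was measured by bioassay to give the bound fraction.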

[5] = Protein binding in cynomolgus monkey plasma after 30 mins by ultra-filtration method; type: ADME, cell-free, Macaca fascicularis; details: read-out: PPB (converted); outline: as §2
Staphylococcus aureus [6] = test: Antibacterial activity against Staphylococcus aureus SMITH after 20 hrs by agar dilution method; type: functional
Outline: (§3)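 Agar dilution MIC on Sensitivity Disk Agar-N with 2-fold serial drug dilutions. Overnight Mueller Hinton broth cultures were diluted to about 10^6 CFU/mL, and 1 µL spots were applied. Plates were incubated 20 h at 37 °C before scoring.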

Streptococcus pneumoniae [7] = test: Antibacterial activity against penicillin-resistant Streptococcus pneumoniae SR16675 after 20 hrs by agar dilution method; type: functional; details: SR16675, 20 h
Outline: (§4)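 Agar dilution on Sensitivity Disk Agar-N. Overnight Mueller Hinton broth cultures were diluted to about 10^6 CFU/mL, and 1 µL spots were placed on agar plates holding 2-fold serial dilutions of antibiotic. Plates were incubated 20 h at 37 °C and then MICs were scored.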

Streptococcus pneumoniae [8] = test: Antibacterial activity against penicillin-resistant Streptococcus pneumoniae SR16750 after 20 hrs by agar dilution method; type: functional; details: SR16750, 20 h; outline: as §4
Haemophilus influenzae [9] = test: Antibacterial activity against beta-lactamase non-producing penicillin-resistant Haemophilus influenzae SR11435 after 20 hrs by agar dilution method; type: functional; details: SR11435, 20 h; outline: as §4
Haemophilus influenzae [10] = test: Antibacterial activity against beta-lactamase non-producing penicillin-resistant Haemophilus influenzae SR24106 after 20 hrs by agar dilution method; type: functional; details: SR24106, 20 h; outline: as §4
Moraxella catarrhalis = test: Antibacterial activity against Moraxella catarrhalis SR24290 after 20 hrs by agar dilution method; type: functional; details: SR24290, 20 h; outline: as §3
Escherichia coli [11] = test: Antibacterial activity against Escherichia coli NIHJ JC-2 after 20 hrs by agar dilution method; type: functional; details: NIHJ JC-2, 20 h; outline: as §3
Streptococcus pneumoniae [12] = test: Antibacterial activity against penicillin-susceptible Streptococcus pneumoniae SR16605 infected in sc dosed mouse assessed as protection against bacterial infection by measuring increase in mouse survival administered 1 and 5 hrs post infection measured after 7 days; type: functional
Outline: (§5)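 Mouse septicemia model in six-week-old male Jcl:ICR mice (19 to 25 g). Mice were infected intraperitoneally with 0.5 mL of S. pneumoniae suspension in hog mucin. Compound was given subcutaneously 1 and 5 h after infection. Mortality was recorded over 7 days, and ED50 with 90% confidence limits was derived by the logit method.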

Streptococcus pneumoniae [13] = test: Antibacterial activity against penicillin-resistant Streptococcus pneumoniae SR16754 infected in sc dosed mouse assessed as protection against bacterial infection by measuring increase in mouse survival administered 1 and 5 hrs post infection measured after 7 days; type: functional; outline: as §5
Streptococcus pneumoniae [14] = test: Antibacterial activity against penicillin-susceptible Streptococcus pneumoniae SR16605 after 20 hrs by agar dilution method; type: functional; details: SR16605, 20 h; outline: as §4
Streptococcus pneumoniae [15] = test: Antibacterial activity against penicillin-resistant Streptococcus pneumoniae SR16754 after 20 hrs by agar dilution method; type: functional; details: SR16754, 20 h; outline: as §4
Streptococcus pneumoniae [16] = test: Potency index, ratio of Ceftriaxone MIC to compound MIC for penicillin-susceptible Streptococcus pneumoniae SR16605; type: functional
[17] = Half life in mouse at 20 mg/kg, iv administered as bolus dose by band-culture bioassay; details: in vivo
[18] = Total clearance in mouse at 20 mg/kg, iv administered as bolus dose by band-culture bioassay; details: in vivo
[19] = AUC (0 to infinity) in mouse at 20 mg/kg, iv administered as bolus dose by band-culture bioassay; details: in vivo
Staphylococcus aureus [20] = test: Antibacterial activity against Staphylococcus aureus SMITH; type: functional; outline: as §3
Staphylococcus aureus [21] = test: Antibacterial activity against methicillin-resistant Staphylococcus aureus SR2030; type: functional; outline: as §4
Staphylococcus aureus [22] = test: Antibacterial activity against methicillin-resistant Staphylococcus aureus SR3626; type: functional; outline: as §4
Escherichia coli [23] = test: Antibacterial activity against Escherichia coli NIHJ JC-2; type: functional; outline: as §3
Pseudomonas aeruginosa [24] = test: Antibacterial activity against Pseudomonas aeruginosa PAO1; type: functional; outline: as §3
Pseudomonas aeruginosa [25] = test: Antibacterial activity against Pseudomonas aeruginosa SA24; type: functional; outline: as §3

## CCO/N=C(\C(=O)N[C@@H]1C(=O)N2C(C(=O)[O-])=C(/C=C/C[n+]3ccc(-c4nc(/C([O-])=N/C#N)cs4)cc3)CS[C@H]12)c1csc(N)n1.[Na+]
[1]
  AUC: 37500 ng·h/mL
[2]
  half-life: 233 min
[3]
  clearance: 0.49 mL/min/kg
[4]
  fraction unbound at 0.5 h: 0.81
[5]
  fraction unbound at 0.5 h: 0.27
Staphylococcus aureus [6]
  MIC: 0.5 µg/mL
Streptococcus pneumoniae [7]
  MIC: 0.25 µg/mL
Streptococcus pneumoniae [8]
  MIC: 0.25 µg/mL
Haemophilus influenzae [9]
  MIC: 0.031 µg/mL
Haemophilus influenzae [10]
  MIC: 0.063 µg/mL
Moraxella catarrhalis
  MIC: 1 µg/mL
Escherichia coli [11]
  MIC: 0.063 µg/mL
Streptococcus pneumoniae [12]
  ED50: 0.017 mg/kg
Streptococcus pneumoniae [13]
  ED50: 0.71 mg/kg
Streptococcus pneumoniae [14]
  MIC: 0.008 µg/mL
Streptococcus pneumoniae [15]
  MIC: 0.25 µg/mL
Streptococcus pneumoniae [16]
  Ratio: 2 - 3
[17]
  half-life: 40.2 min
[18]
  clearance: 16 mL/min/kg
[19]
  AUC(0-inf): 20900 ng·h/mL

## CCO/N=C(\C(=O)N[C@@H]1C(=O)N2C(C(=O)[O-])=C(C[n+]3ccc(-c4cc[nH]c4)cc3)CS[C@H]12)c1nsc(N)n1
Staphylococcus aureus [20]
  MIC: 0.4 µg/mL (≈ 0.721 µM)
Staphylococcus aureus [21]
  MIC: 1.6 µg/mL (≈ 2.88 µM)
Staphylococcus aureus [22]
  MIC: 6.3 µg/mL (≈ 11.4 µM)
Escherichia coli [23]
  MIC: 0.02 µg/mL (≈ 0.0361 µM)
Pseudomonas aeruginosa [24]
  MIC: 0.8 µg/mL (≈ 1.44 µM)
Pseudomonas aeruginosa [25]
  MIC: 0.8 µg/mL (≈ 1.44 µM)

## CCO/N=C(\C(=O)N[C@@H]1C(=O)N2C(C(=O)[O-])=C(C[n+]3ccc(-c4c[nH]c(C(=O)O)c4)cc3)CS[C@H]12)c1nsc(N)n1
Staphylococcus aureus [20]
  MIC: 3.1 µg/mL (≈ 5.18 µM)
Staphylococcus aureus [21]
  MIC: 12.5 µg/mL (≈ 20.9 µM)
Staphylococcus aureus [22]
  MIC: 25 µg/mL (≈ 41.8 µM)
Escherichia coli [23]
  MIC: 0.05 µg/mL (≈ 0.0835 µM)
Pseudomonas aeruginosa [24]
  MIC: 0.8 µg/mL (≈ 1.34 µM)
Pseudomonas aeruginosa [25]
  MIC: 0.8 µg/mL (≈ 1.34 µM)

## CO/N=C(\C(=O)N[C@@H]1C(=O)N2C(C(=O)[O-])=C(C[n+]3ccn4ncccc43)CS[C@H]12)c1nsc(N)n1 [CEFOZOPRAN]
Staphylococcus aureus [20]
  MIC: 0.8 µg/mL (≈ 1.55 µM)
Staphylococcus aureus [21]
  MIC: 12.5 µg/mL (≈ 24.2 µM)
Staphylococcus aureus [22]
  MIC: 50 µg/mL (≈ 97 µM)
Escherichia coli [23]
  MIC: 0.05 µg/mL (≈ 0.097 µM)
Pseudomonas aeruginosa [24]
  MIC: 0.8 µg/mL (≈ 1.55 µM)
Pseudomonas aeruginosa [25]
  MIC: 0.4 µg/mL (≈ 0.776 µM)
[1]
  AUC: 15000 ng·h/mL
[2]
  half-life: 72 min
[17]
  half-life: 24 min
[19]
  AUC(0-inf): 30300 ng·h/mL

## CCO/N=C(\C(=O)N[C@@H]1C(=O)N2C(C(=O)[O-])=C(C[n+]3ccc(-c4c[nH]c(C(=O)NC#N)c4)cc3)CS[C@H]12)c1nsc(N)n1
Staphylococcus aureus [20]
  MIC: 1.6 µg/mL (≈ 2.57 µM)
Staphylococcus aureus [21]
  MIC: 12.5 µg/mL (≈ 20.1 µM)
Staphylococcus aureus [22]
  MIC: 12.5 µg/mL (≈ 20.1 µM)
Escherichia coli [23]
  MIC: 0.1 µg/mL (≈ 0.161 µM)
Pseudomonas aeruginosa [24]
  MIC: 0.8 µg/mL (≈ 1.28 µM)
Pseudomonas aeruginosa [25]
  MIC: 0.4 µg/mL (≈ 0.642 µM)
[1]
  AUC: 22000 ng·h/mL
[2]
  half-life: 120 min
[17]
  half-life: 24 min
[19]
  AUC(0-inf): 27300 ng·h/mL

## CO/N=C(\C(=O)N[C@@H]1C(=O)N2C(C(=O)O)=C(CSc3nc(=O)c(=O)[nH]n3C)CS[C@H]12)c1csc(N)n1 [CEFTRIAXONE]
[1]
  AUC: 21900 ng·h/mL
[2]
  half-life: 117 min
[3]
  clearance: 0.77 mL/min/kg
[4]
  fraction unbound at 0.5 h: 0.06
[5]
  fraction unbound at 0.5 h: 0.05
Staphylococcus aureus [6]
  MIC: 2 µg/mL (≈ 3.61 µM)
Streptococcus pneumoniae [7]
  MIC: 1 µg/mL (≈ 1.8 µM)
Streptococcus pneumoniae [8]
  MIC: 2 µg/mL (≈ 3.61 µM)
Haemophilus influenzae [9]
  MIC: 0.125 µg/mL (≈ 0.225 µM)
Haemophilus influenzae [10]
  MIC: 0.25 µg/mL (≈ 0.451 µM)
Moraxella catarrhalis
  MIC: 1 µg/mL (≈ 1.8 µM)
Escherichia coli [11]
  MIC: 0.125 µg/mL (≈ 0.225 µM)
Streptococcus pneumoniae [12]
  ED50: 0.11 mg/kg
Streptococcus pneumoniae [13]
  ED50: 5.65 mg/kg
Streptococcus pneumoniae [14]
  MIC: 0.016 µg/mL (≈ 0.0289 µM)
Streptococcus pneumoniae [15]
  MIC: 1 µg/mL (≈ 1.8 µM)
[17]
  half-life: 38.4 min
[18]
  clearance: 5.49 mL/min/kg
[19]
  AUC(0-inf): 60800 ng·h/mL

## CCO/N=C(\C(=O)N[C@@H]1C(=O)N2C(C(=O)[O-])=C(/C=C/C[n+]3ccc(/C([O-])=N/C#N)cc3)CS[C@H]12)c1csc(N)n1.[Na+]
[1]
  AUC: 9700 ng·h/mL
[2]
  half-life: 73.2 min
[3]
  clearance: 1.84 mL/min/kg
[4]
  fraction unbound at 0.5 h: 0.92
[5]
  fraction unbound at 0.5 h: 0.59
Staphylococcus aureus [6]
  MIC: 0.5 µg/mL
Streptococcus pneumoniae [7]
  MIC: 0.25 µg/mL
Streptococcus pneumoniae [8]
  MIC: 0.5 µg/mL
Haemophilus influenzae [9]
  MIC: 0.063 µg/mL
Haemophilus influenzae [10]
  MIC: 0.125 µg/mL
Moraxella catarrhalis
  MIC: 1 µg/mL
Escherichia coli [11]
  MIC: 0.25 µg/mL
[17]
  half-life: 43.2 min
[18]
  clearance: 22.9 mL/min/kg
[19]
  AUC(0-inf): 14600 ng·h/mL
